Laboratory results taken from ChEMBL document CHEMBL4312003, “Optimization of biaryloxazolidinone as promising antibacterial agents against antibiotic-susceptible and antibiotic-resistant gram-positive bacteria” (Eur J Med Chem, 2020).
In brackets after ≈: the same amount, converted by molar mass.

What was measured:
Staphylococcus aureus [1] = assay: Antibacterial activity against methicillin-resistant Staphylococcus aureus assessed as complete reduction in bacterial cell growth by CLSI protocol based broth liquid microdilution method; type: functional
In short: (§1)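 Broth liquid microdilution per CLSI guidelines; isolates identified on an automated MicroScan system before testing. MIC taken as lowest concentration giving total inhibition of bacterial growth, reported in μg/mL. S. aureus ATCC29213 run as the control strain.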

Enterococcus faecium [2] = assay: Antibacterial activity against vancomycin-resistant Enterococcus faecium assessed as complete reduction in bacterial cell growth by CLSI protocol based broth liquid microdilution method; type: functional; in short: as §1
Enterococcus faecalis [3] = assay: Antibacterial activity against linezolid-resistant Enterococcus faecalis assessed as complete reduction in bacterial cell growth by CLSI protocol based broth liquid microdilution method; type: functional; in short: as §1
Staphylococcus aureus [4] = assay: Antibacterial activity against Staphylococcus aureus ATCC 29213 assessed as complete reduction in bacterial cell growth by CLSI protocol based broth liquid microdilution method; type: functional; in short: as §1
Staphylococcus aureus [5] = assay: Antibacterial activity against methicillin-sensitive Staphylococcus aureus assessed as complete reduction in bacterial cell growth by CLSI protocol based broth liquid microdilution method; type: functional; in short: as §1
[6] = Stability in simulated gastric acid assessed as compound remaining at pH 1.2 incubated for 0.5 hrs; type: ADME; conditions: read-out: Stability
[7] = Stability in simulated gastric acid assessed as compound remaining at pH 1.2 incubated for 1.5 hrs; type: ADME; conditions: read-out: Stability
Staphylococcus aureus [8] = assay: Antibacterial activity against clinical isolates of methicillin-sensitive Staphylococcus aureus assessed as reduction in bacterial cell growth by CLSI protocol based broth microdilution method; type: functional; in short: as §1
[9] = Stability in simulated gastric acid assessed as compound remaining at pH 1.2 incubated for 1 hr; type: ADME; conditions: read-out: Stability
[10] = Stability in simulated gastric acid assessed as compound remaining at pH 1.2 incubated for 2 hrs; type: ADME; conditions: read-out: Stability
Enterococcus faecium [11] = assay: Antibacterial activity against clinical isolates of vancomycin-resistant Enterococcus faecium assessed as complete reduction in bacterial cell growth by CLSI protocol based broth liquid microdilution method; type: functional; in short: as §1
Enterococcus faecalis [12] = assay: Antibacterial activity against clinical isolates of linezolid-resistant Enterococcus faecalis assessed as complete reduction in bacterial cell growth by CLSI protocol based broth liquid microdilution method; type: functional; in short: as §1
HepG2 = assay: Cytotoxicity against human HepG2 cells assessed as reduction in cell viability incubated for 48 hrs by MTT assay; type: cell-based; conditions: HepG2, 48 h
In short: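 HepG2 cells were grown in RPMI1640 with 10% FBS and plated at about 4×10^4 cells/well in MEM. After 24 h at 37 °C in 5% CO2, compounds were added at the indicated final concentrations for 48 h. MTT was added (0.5 mg/mL final) for 4 h at 37 °C and the formazan dissolved in DMSO. Absorbance was read at 492 nm (630 nm reference). Each compound was tested three times; IC50 given as mean ± SD.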

| SMILES | MIC (Staphylococcus aureus [1]) [µg/mL] | MIC (Enterococcus faecium [2]) [µg/mL] | MIC (Enterococcus faecalis [3]) [µg/mL] | MIC (Staphylococcus aureus [4]) [µg/mL] | MIC (Staphylococcus aureus [5]) [µg/mL] | remaining at 0.5 h [6] [%] | remaining at 1.5 h [7] [%] | MIC (Staphylococcus aureus [8]) [µg/mL] | remaining at 1 h [9] [%] | remaining at 2 h [10] [%] | MIC (Enterococcus faecium [11]) [µg/mL] | MIC (Enterococcus faecalis [12]) [µg/mL] | IC50 (HepG2) [µM] |
| --- | --- | --- | --- | --- | --- | --- | --- | --- | --- | --- | --- | --- | --- |
| CC(=O)NC[C@H]1CN(c2ccc(-c3ccc(/C=N/N4CC[S+]([O-])CC4)cn3)c(F)c2)C(=O)O1 | 1 (≈ 2.11 µM) | 2 (≈ 4.22 µM) | 2 (≈ 4.22 µM) | 2 (≈ 4.22 µM) | 2 (≈ 4.22 µM) |  |  |  |  |  |  |  |  |
| CC(=O)NC[C@H]1CN(c2ccc(-c3ccc(/C=N/N4CCNCC4)c(O)c3)c(F)c2)C(=O)O1 | 0.25 (≈ 0.549 µM) | 0.25 (≈ 0.549 µM) | 0.25 (≈ 0.549 µM) | 0.5 (≈ 1.1 µM) | 0.25 (≈ 0.549 µM) |  |  |  |  |  |  |  |  |
| COc1cc(-c2ccc(N3C[C@H](CNC(C)=O)OC3=O)cc2F)ccc1/C=N/N1CCSCC1 | 1 (≈ 2.06 µM) | 1 (≈ 2.06 µM) | 1 (≈ 2.06 µM) | 2 (≈ 4.11 µM) | 1 (≈ 2.06 µM) |  |  |  |  |  |  |  |  |
| CC(=O)NC[C@H]1CN(c2ccc(-c3ccc(/C=N/N4CCN(C)CC4)c(O)c3)c(F)c2)C(=O)O1 | 0.125 (≈ 0.266 µM) | 0.25 (≈ 0.532 µM) | 0.25 (≈ 0.532 µM) | 0.125 (≈ 0.266 µM) | 0.12 (≈ 0.256 µM) | 69.8 | 12.2 | 0.5 to 1 (≈ 1.06 to 2.13 µM) | 35 | 5.3 | 1 (≈ 2.13 µM) | 1 (≈ 2.13 µM) | > 25 |
| CC(=O)NC[C@H]1CN(c2ccc(-c3ccc(/C=N/N4CCN(C)CC4)c(C)c3)c(F)c2)C(=O)O1 | 0.5 (≈ 1.07 µM) | 0.5 (≈ 1.07 µM) | 0.5 (≈ 1.07 µM) | 0.5 (≈ 1.07 µM) | 0.5 (≈ 1.07 µM) |  |  |  |  |  |  |  |  |
| CC(=O)NC[C@H]1CN(c2ccc(-c3ccc(/C=N/N4CCSCC4)c(C(F)(F)F)c3)c(F)c2)C(=O)O1 | 2 (≈ 3.81 µM) | 2 (≈ 3.81 µM) | 2 (≈ 3.81 µM) | 2 (≈ 3.81 µM) | 2 (≈ 3.81 µM) |  |  |  |  |  |  |  |  |
| COc1cc(-c2ccc(N3C[C@H](CNC(C)=O)OC3=O)cc2F)ccc1/C=N/N1CCOCC1 | 2 (≈ 4.25 µM) | 2 (≈ 4.25 µM) | 2 (≈ 4.25 µM) | 2 (≈ 4.25 µM) | 2 (≈ 4.25 µM) |  |  |  |  |  |  |  |  |
| CC(=O)NC[C@H]1CN(c2ccc(-c3ccc(/C=N/N4CCCCC4)c(F)c3)c(F)c2)C(=O)O1 | 0.25 (≈ 0.548 µM) | 0.5 (≈ 1.1 µM) | 0.5 (≈ 1.1 µM) | 0.25 (≈ 0.548 µM) | 0.25 (≈ 0.548 µM) |  |  |  |  |  |  |  |  |
| CC(=O)NC[C@H]1CN(c2ccc(-c3ccc(/C=N/N4CCSCC4)c(F)c3)c(F)c2)C(=O)O1 | 0.25 (≈ 0.527 µM) | 1 (≈ 2.11 µM) | 1 (≈ 2.11 µM) | 0.25 (≈ 0.527 µM) | 0.25 (≈ 0.527 µM) |  |  |  |  |  |  |  |  |
| CC(=O)NC[C@H]1CN(c2ccc(-c3ccc(/C=N/N4CCNCC4)nc3)c(F)c2)C(=O)O1 | 0.5 (≈ 1.14 µM) | 0.5 (≈ 1.14 µM) | 0.5 (≈ 1.14 µM) | 0.5 (≈ 1.14 µM) | 1 (≈ 2.27 µM) |  |  |  |  |  |  |  |  |
| CC(=O)NC[C@H]1CN(c2ccc(-c3ccc(/C=N/N4CCSCC4)cn3)c(F)c2)C(=O)O1 | 0.5 (≈ 1.09 µM) | 2 (≈ 4.37 µM) | 2 (≈ 4.37 µM) | 1 (≈ 2.19 µM) | 2 (≈ 4.37 µM) |  |  |  |  |  |  |  |  |
| CC(=O)NC[C@H]1CN(c2ccc(-c3ccc(/C=N/N4CCS(=O)(=O)CC4)cn3)c(F)c2)C(=O)O1 | 1 (≈ 2.04 µM) | 1 (≈ 2.04 µM) | 1 (≈ 2.04 µM) | 2 (≈ 4.09 µM) | 1 (≈ 2.04 µM) |  |  |  |  |  |  |  |  |
| CCC(=O)N1CCN(/N=C/c2ccc(-c3ccc(N4C[C@H](CNC(C)=O)OC4=O)cc3F)cc2O)CC1 | 0.25 (≈ 0.489 µM) | 0.25 (≈ 0.489 µM) | 0.25 (≈ 0.489 µM) | 0.25 (≈ 0.489 µM) | 0.25 (≈ 0.489 µM) |  |  | 1 to 2 (≈ 1.95 to 3.91 µM) |  |  | 1 to 2 (≈ 1.95 to 3.91 µM) | 1 to 2 (≈ 1.95 to 3.91 µM) |  |
| CC(=O)NC[C@H]1CN(c2ccc(-c3ccc(/C=N/N4CCN(C)CC4)c(F)c3)c(F)c2)C(=O)O1 | 1 (≈ 2.12 µM) | 1 (≈ 2.12 µM) | 1 (≈ 2.12 µM) | 1 (≈ 2.12 µM) | 1 (≈ 2.12 µM) |  |  |  |  |  |  |  |  |
